According to ChEMBL document CHEMBL1649408, “Synthesis and in vitro antimycobacterial activity of 8-OCH(3) ciprofloxacin methylene and ethylene isatin derivatives” (Eur J Med Chem, 2011):
In brackets after ≈: the same amount, converted by molar mass.

Assays:
[1] = system: Mycobacterium tuberculosis; experiment: Antimycobacterial activity against multidrug-resistant Mycobacterium tuberculosis 09710 after 7 days by serial double dilution technique; type: functional; conditions: Mycobacterium tuberculosis, 09710, 168 h
Method in brief: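 MDR strain (resistant to RIF, INH, EMB, SM), clinical isolate, tested by rapid direct susceptibility test. Compounds two-fold diluted in 2× Advanced Middlebrook 7H9 broth, final 256 to 1 µg/ml, mixed 1:1 with suspension containing 4 × 10^-3 mg cells. Incubated sealed at 37 °C in wet box; read at 3 days, redetermined at 7 days by high-magnification visual system. MIC = complete growth inhibition.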

[2] = system: Mycobacterium tuberculosis; experiment: Ratio of compound MIC to ciprofloxacin MIC for multidrug-resistant Mycobacterium tuberculosis 09710; type: functional

Row | SMILES | MIC [1] | Ratio [2]
1 | CCO/N=C1\C(=O)N(CN2CCN(c3c(F)cc4c(=O)c(C(=O)O)cn(C5CC5)c4c3OC)CC2)c2ccccc21 | 28.4 µM (≈ 16 µg/mL) | 
2 | COc1c(N2CCN(CN3C(=O)/C(=N\NC(N)=O)c4cc(F)ccc43)CC2)c(F)cc2c(=O)c(C(=O)O)cn(C3CC3)c12 | 6.72 µM (≈ 4 µg/mL) | 3.5
3 | COc1c(N2CCN(CN3C(=O)/C(=N\NC(N)=O)c4ccccc43)CC2)c(F)cc2c(=O)c(C(=O)O)cn(C3CC3)c12 | 6.93 µM (≈ 4 µg/mL) | 3.5
4 | COc1c(N2CCN(CN3C(=O)/C(=N\O)c4ccccc43)CC2)c(F)cc2c(=O)c(C(=O)O)cn(C3CC3)c12 | 29.9 µM (≈ 16 µg/mL) | 
5 | NNC(=O)c1ccncc1 [ISONIAZID] | 467 µM (≈ 64 µg/mL) | 
6 | COc1c(N2CCN(CN3C(=O)C(=O)c4cc(F)ccc43)CC2)c(F)cc2c(=O)c(C(=O)O)cn(C3CC3)c12 | 14.9 µM (≈ 8.01 µg/mL) | 
7 | COc1c(N2CCN(CN3C(=O)/C(=N\O)c4cc(F)ccc43)CC2)c(F)cc2c(=O)c(C(=O)O)cn(C3CC3)c12 | 14.5 µM (≈ 8.01 µg/mL) | 
8 | COc1c(N2CCN(CN3C(=O)C(=O)c4ccccc43)CC2)c(F)cc2c(=O)c(C(=O)O)cn(C3CC3)c12 | 30.8 µM (≈ 16 µg/mL) | 
9 | CO/N=C1\C(=O)N(CN2CCN(c3c(F)cc4c(=O)c(C(=O)O)cn(C5CC5)c4c3OC)CC2)c2ccccc21 | 14.6 µM (≈ 8.01 µg/mL) | 
10 | COc1c(N2CCN(CN3C(=O)/C(=N\NC(N)=S)c4ccccc43)CC2)c(F)cc2c(=O)c(C(=O)O)cn(C3CC3)c12 | 6.75 µM (≈ 4.01 µg/mL) | 3.5
11 | CO/N=C1\C(=O)N(CN2CCN(c3c(F)cc4c(=O)c(C(=O)O)cn(C5CC5)c4c3OC)CC2)c2ccc(F)cc21 | 7.05 µM (≈ 4 µg/mL) | 3.5
12 | COc1c(N2CCNCC2)c(F)cc2c(=O)c(C(=O)O)cn(C3CC3)c12 | 11.1 µM (≈ 4 µg/mL) | 
13 | CO[C@H]1/C=C/O[C@@]2(C)Oc3c(C)c(O)c4c(O)c(c(/C=N/N5CCN(C)CC5)c(O)c4c3C2=O)NC(=O)/C(C)=C\C=C\[C@H](C)[C@H](O)[C@@H](C)[C@@H](O)[C@@H](C)[C@H](OC(C)=O)[C@@H]1C [RIFAMPIN] | > 311 µM | 
14 | O=C(O)c1cn(C2CC2)c2cc(N3CCNCC3)c(F)cc2c1=O [CIPROFLOXACIN] | 24.2 µM (≈ 8.01 µg/mL) | 
